In ChEMBL document CHEMBL4257545, “Synthesis of novel perillyl-dihydropyrimidinone hybrids designed for antiproliferative activity” (Medchemcomm, 2018):
The source made the active and inactive calls. The rule behind the calls is not given here.

How the values were obtained:
UACC-62 [1] = assay: Antiproliferative activity against human UACC62 cells assessed as cell growth inhibition after 48 hrs by sulforhodamine B assay; format: functional; settings: UACC-62, 48 h
Summary of the method: (§1)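 Human tumour lines and HaCaT normal keratinocytes in 96-well plates, exposed to compound in DMSO/RPMI (final DMSO 0.2%) for 48 h at 37 °C, 5% CO2. Cells were fixed with 50% trichloroacetic acid at time zero and after treatment. Protein was stained with sulforhodamine B and read at 540 nm. TGI (total growth inhibition) was derived by non-linear regression from triplicate runs.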

U-251 = assay: Antiproliferative activity against human U251 cells assessed as cell growth inhibition after 48 hrs by sulforhodamine B assay; format: functional; settings: U-251, 48 h; summary of the method: as §1
HT-29 [2] = assay: Antiproliferative activity against human HT-29 cells assessed as cell growth inhibition after 48 hrs by sulforhodamine B assay; format: functional; settings: HT-29, 48 h; summary of the method: as §1
NCI/ADR-RES [3] = assay: Antiproliferative activity against human NCI/ADR-RES cells assessed as cell growth inhibition after 48 hrs by sulforhodamine B assay; format: functional; summary of the method: as §1
NCI-H460 = assay: Antiproliferative activity against human NCI-H460 cells assessed as cell growth inhibition after 48 hrs by sulforhodamine B assay; format: functional; settings: NCI-H460, 48 h; summary of the method: as §1
HaCaT = assay: Cytotoxicity against human HaCaT cells assessed as cell growth inhibition after 48 hrs by sulforhodamine B assay; format: cell-based; summary of the method: as §1
[4] = Selectivity index, ratio of TGI for human HaCaT cells to TGI for human U251 cells; format: toxicity; settings: HaCaT cells and U251 cells, read-out: Selectivity Index
MCF7 [5] = assay: Antiproliferative activity against human MCF7 cells assessed as cell growth inhibition after 48 hrs by sulforhodamine B assay; format: functional; settings: MCF7, 48 h; summary of the method: as §1
786-0 [6] = assay: Antiproliferative activity against human 786-0 cells assessed as cell growth inhibition after 48 hrs by sulforhodamine B assay; format: functional; settings: 786-0, 48 h; summary of the method: as §1
PC-3 [7] = assay: Antiproliferative activity against human PC3 cells assessed as cell growth inhibition after 48 hrs by sulforhodamine B assay; format: functional; settings: PC-3, 48 h; summary of the method: as §1
OVCAR-3 [8] = assay: Antiproliferative activity against human OVCAR3 cells assessed as cell growth inhibition after 48 hrs by sulforhodamine B assay; format: functional; settings: OVCAR-3, 48 h; summary of the method: as §1
UACC-62 [9] = assay: Antiproliferative activity against human UACC62 cells at 25 uM after 48 hrs by sulforhodamine B assay; format: functional, cell-based
Summary of the method: (§2)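 Growth-inhibition profile of each tumour line at a single compound concentration of 25 μM. Cells were treated in DMSO/RPMI (final DMSO 0.2%) for 48 h at 37 °C, 5% CO2. Cells were fixed with 50% TCA before and after exposure. Cellular protein was quantified by sulforhodamine B staining at 540 nm.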

786-0 [10] = assay: Antiproliferative activity against human 786-0 cells at 25 uM after 48 hrs by sulforhodamine B assay; format: functional, cell-based; summary of the method: as §2
MCF7 [11] = assay: Antiproliferative activity against human MCF7 cells at 25 uM after 48 hrs by sulforhodamine B assay; format: functional, cell-based; summary of the method: as §2
OVCAR-3 [12] = assay: Antiproliferative activity against human OVCAR3 cells at 25 uM after 48 hrs by sulforhodamine B assay; format: functional, cell-based; summary of the method: as §2
HT-29 [13] = assay: Antiproliferative activity against human HT-29 cells at 25 uM after 48 hrs by sulforhodamine B assay; format: functional, cell-based; summary of the method: as §2
PC-3 [14] = assay: Antiproliferative activity against human PC3 cells at 25 uM after 48 hrs by sulforhodamine B assay; format: functional, cell-based; summary of the method: as §2
NCI/ADR-RES [15] = assay: Antiproliferative activity against human NCI/ADR-RES cells at 25 uM after 48 hrs by sulforhodamine B assay; format: functional, cell-based; summary of the method: as §2

| SMILES | TGI (UACC-62 [1]) [µM] | TGI (U-251) [µM] | TGI (HT-29 [2]) [µM] | TGI (NCI/ADR-RES [3]) [µM] | TGI (NCI-H460) [µM] | TGI (HaCaT) [µM] | selectivity ratio [4] | TGI (MCF7 [5]) [µM] | TGI (786-0 [6]) [µM] | TGI (PC-3 [7]) [µM] | TGI (OVCAR-3 [8]) [µM] | Activity (UACC-62 [9]) | Activity (786-0 [10]) | Activity (MCF7 [11]) | Activity (OVCAR-3 [12]) | Activity (HT-29 [13]) | Activity (PC-3 [14]) | Activity (NCI/ADR-RES [15]) |
| --- | --- | --- | --- | --- | --- | --- | --- | --- | --- | --- | --- | --- | --- | --- | --- | --- | --- | --- |
| C=C(C)[C@@H]1CC=C(Cn2cc(COc3cc(C4NC(=O)NC5=C4C(=O)CC(C)(C)C5)ccc3OC)nn2)CC1 (some centres not stated) | 62 | 8.28 | > 100 | > 100 | > 100 | 451.02 | 54.5 | 44.8 | > 100 | 79.9 | > 100 | – | – | – | – | – | – | – |
| C=C(C)[C@@H]1CC=C(Cn2cc(COc3cccc(C4NC(=O)NC(C)=C4C(=O)OCC)c3)nn2)CC1 (some centres not stated) | 22.9 | 12.2 | 73.4 | > 100 | > 100 | 507.82 | 41.7 | 42.5 | 39.7 | > 100 | 18.4 | – | – | – | – | – | – | – |
| C=C(C)[C@@H]1CC=C(Cn2cc(COc3ccccc3C3NC(=O)NC(C)=C3C(C)=O)nn2)CC1 (some centres not stated) | 34.2 | 30.2 | 79.5 | > 100 | 83.1 | 29.51 | – | 68.7 | 80.3 | 62 | 34.3 | – | – | – | – | – | – | – |
| C=C(C)[C@@H]1CC=C(Cn2cc(COc3cccc(C4NC(=O)NC5=C4C(=O)CC(C)(C)C5)c3)nn2)CC1 (some centres not stated) | 20.9 | 26 | 49 | > 100 | 51.6 | 36.44 | – | 31 | > 100 | 21.9 | > 100 | – | – | – | – | – | – | – |
| C=C(C)[C@@H]1CC=C(Cn2cc(COc3ccc(C4NC(=O)NC5=C4C(=O)CC(C)(C)C5)cc3OC)nn2)CC1 (some centres not stated) | 86.2 | 44 | > 100 | > 100 | > 100 | 71.34 | – | 91.9 | > 100 | > 100 | 95 | – | – | – | – | – | – | – |
| C=C(C)[C@@H]1CC=C(Cn2cc(COc3ccc(C4NC(=O)NC(C)=C4C(C)=O)cc3)nn2)CC1 (some centres not stated) | 20.5 | 20 | 62.6 | > 100 | 78.2 | 44.47 | – | 29 | 23.3 | 49.3 | 32.6 | – | – | – | – | – | – | – |
| C=C(C)[C@@H]1CC=C(Cn2cc(COc3ccc(C4NC(=O)NC(C)=C4C(C)=O)cc3OC)nn2)CC1 (some centres not stated) | 3.83 | 77.9 | 95 | 80.2 | > 100 | 147.92 | – | 53.3 | 88.1 | 85.7 | 48 | – | – | – | – | – | – | – |
| C=C(C)[C@@H]1CC=C(Cn2cc(COc3ccc(C4NC(=O)NC(C)=C4C(=O)OCC)cc3OC)nn2)CC1 (some centres not stated) | 26.7 | 11.3 | > 100 | > 100 | > 100 | 75.76 | – | 82.5 | 87.3 | 54.4 | 53.8 | – | – | – | – | – | – | – |
| C=C(C)[C@@H]1CC=C(Cn2cc(COc3cccc(C4NC(=O)NC(C)=C4C(C)=O)c3)nn2)CC1 (some centres not stated) | 31.6 | 30.5 | 86.2 | > 100 | > 100 | 115.66 | – | 43 | 44.1 | 49.8 | 13.3 | – | – | – | – | – | – | – |
| C=C(C)[C@@H]1CC=C(Cn2cc(COc3cc(C4NC(=O)NC(C)=C4C(=O)OCC)ccc3OC)nn2)CC1 (some centres not stated) | 37.8 | 98.1 | > 100 | > 100 | > 100 | 79.75 | – | > 100 | > 100 | > 100 | 13.5 | – | – | – | – | – | – | – |
| CCOC(=O)C1=C(C)NC(=O)NC1c1cccc(O)c1 (configuration not stated) | – | – | – | – | – | – | – | – | – | – | – | Active | Active | Active | Active | Active | Active | Active |
| CCOC(=O)C1=C(C)NC(=S)NC1c1cccc(O)c1 (configuration not stated) | – | – | – | – | – | – | – | – | – | – | – | Active | Active | Active | Active | Active | Active | Active |
| C=C(C)[C@@H]1CC=C(Cn2cc(COc3ccccc3C3NC(=O)NC(C)=C3C(=O)OCC)nn2)CC1 (some centres not stated) | > 100 | > 100 | > 100 | > 100 | > 100 | 294.37 | – | > 100 | > 100 | > 100 | 81.2 | – | – | – | – | – | – | – |
| C=C(C)[C@@H]1CC=C(Cn2cc(COc3cc(C4NC(=O)NC(C)=C4C(C)=O)ccc3OC)nn2)CC1 (some centres not stated) | > 100 | > 100 | 96 | 84.9 | > 100 | 486.19 | – | > 100 | > 100 | > 100 | > 100 | – | – | – | – | – | – | – |
| COc1cccc2c1C(=O)c1c(O)c3c(c(O)c1C2=O)C[C@@](O)(C(=O)CO)C[C@@H]3O[C@H]1C[C@H](N)[C@H](O)[C@H](C)O1 [DOXORUBICIN] | 1.66 | 0.09 | 0.88 | 0.78 | 0.46 | 1.47 | – | 0.99 | 0.02 | 15.7 | 0.04 | – | – | – | – | – | – | – |
| C=C(C)[C@@H]1CC=C(Cn2cc(COc3ccc(C4NC(=O)NC5=C4C(=O)CC(C)(C)C5)cc3)nn2)CC1 (some centres not stated) | 29.9 | 6.61 | > 100 | > 100 | > 100 | 436.18 | 66 | > 100 | 53.2 | 24 | 29.3 | – | – | – | – | – | – | – |
| C=C(C)[C@@H]1CC=C(Cn2cc(COc3ccc(C4NC(=O)NC(C)=C4C(=O)OCC)cc3)nn2)CC1 (some centres not stated) | 19.2 | 12.4 | 77.1 | > 100 | > 100 | 165.69 | – | 43.1 | 97.1 | 92.2 | 6.9 | – | – | – | – | – | – | – |
| C=C(C)[C@@H]1CC=C(Cn2cc(COc3ccccc3C3NC(=O)NC4=C3C(=O)CC(C)(C)C4)nn2)CC1 (some centres not stated) | 26.5 | 27 | 28.9 | > 100 | 38.7 | 78.72 | – | 45 | 26.7 | 21.7 | 11.8 | – | – | – | – | – | – | – |
